The source made the active and inactive calls. No cut-off for these calls is given here.

For experiment [1], the target named is T1, Signal transducer and activator of transcription 3 (Homo sapiens, UniProt P40763). Briefly: Inhibition of SH2 domain of Stat3 constitutive phosphorylation at Tyr705 in human MDA-MB-468 cells at 5 uM after 30 mins by Western blotting. Format: cell-based. Summed up:
(§1)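 MDA-MB-468 cells given a single 5 μM prodrug dose and harvested at set times; pTyr705 and total Stat3 by Western blot of 12 μg lysate protein on 8% SDS-PAGE.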

Experiment [2] deals with Baculoviral IAP repeat-containing protein 5 (Homo sapiens) (UniProt O15392). Briefly: Inhibition of survivin in human HCC-827 cells at 5 uM after up to 48 hrs by Western blotting. Format: cell-based.
Baculoviral IAP repeat-containing protein 5 (Homo sapiens), sequence (O15392 whole entry, the tested form may be a part): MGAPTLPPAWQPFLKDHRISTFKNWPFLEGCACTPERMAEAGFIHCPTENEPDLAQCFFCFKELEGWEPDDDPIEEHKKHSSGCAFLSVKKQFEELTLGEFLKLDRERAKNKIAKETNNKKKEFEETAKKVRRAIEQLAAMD
The target in experiment [3] is T1, Signal transducer and activator of transcription 3. Briefly: Inhibition of IL6-induced SH2 domain of Stat3 phosphorylation at Tyr705 in human MeWo cells up to 10 uM treated 1.5 hrs before IL6 challenge measured after 30 mins by Western blotting. It is filed as cell-based. Summed up: (§2)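 Hey, MeWo and A375 cells (3×10^5/well, RPMI1640, overnight, fresh medium) given increasing prodrug concentrations for 2 h, with IL-6 10 ng/mL during the final 30 min; pStat3 and total Stat3 by Western blot.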

The target is the same in experiment [4]. Kind of experiment: Inhibition of IL6-induced SH2 domain of Stat3 phosphorylation at Tyr705 in human HEY cells up to 10 uM treated 1.5 hrs before IL6 challenge measured after 30 mins by Western blotting. Format: cell-based. The essentials: as §2
Experiment [5] shares this target. Kind of experiment: Inhibition of SH2 domain of Stat3 constitutive phosphorylation at Tyr705 in human MDA-MB-468 cells at 0.5 uM after 2 hrs by Western blotting. Format: cell-based. The essentials:
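MDA-MB-468 cells (4×10^5/well, DMEM 10% FCS, overnight) given prodrug from freshly made 10 mM DMSO stock for 2 h. Lysates in Hepes pH 7.4 Triton buffer with phosphatase/protease inhibitors; 12 μg protein on 8% SDS-PAGE, PVDF, probed for pStat3 Y705 by ECL, then stripped and reprobed for total Stat3.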

Experiment [6] shares this target. Kind of experiment: Inhibition of SH2 domain of Stat3 constitutive phosphorylation at Tyr705 in human MDA-MB-468 cells at 5 uM after 8 hrs by Western blotting. Format: cell-based. Summed up:
as §1

The target is the same in experiment [7]. Briefly: Inhibition of SH2 domain of Stat3 constitutive phosphorylation at Tyr705 in human MDA-MB-468 cells at 5 uM after 2 hrs by fluorescence immunohistochemical analysis. It is filed as cell-based. The essentials: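 MDA-MB-468 cells on slides treated with 5 μM prodrug or DMSO for 2 h, fixed in 4% paraformaldehyde, permeabilized with 0.5% Triton X-100, blocked in 3% BSA, stained with anti-pTyr705 Stat3 and Alexa Fluor 594 secondary; confocal imaging at fixed microscope settings.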

Experiment [8] has the same target. Kind of experiment: Inhibition of EGF-induced SH2 domain of Stat3 phosphorylation at Tyr705 in human MDA-MB-468 cells at 5 uM treated 1.5 hrs before EGF challenge measured after 30 mins by Western blotting. Format: cell-based. The essentials:
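MDA-MB-468 cells pretreated 1.5 h with prodrug (5 μM), then EGF 100 ng/mL for 30 min; lysates split onto three PVDF blots probed for phospho/total Stat3, pSer473/total Akt, and phospho/total Stat5.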

Experiment [9] deals with T2, Signal transducer and activator of transcription 1-alpha/beta (Homo sapiens) (UniProt P42224).
T2 sequence (whole entry): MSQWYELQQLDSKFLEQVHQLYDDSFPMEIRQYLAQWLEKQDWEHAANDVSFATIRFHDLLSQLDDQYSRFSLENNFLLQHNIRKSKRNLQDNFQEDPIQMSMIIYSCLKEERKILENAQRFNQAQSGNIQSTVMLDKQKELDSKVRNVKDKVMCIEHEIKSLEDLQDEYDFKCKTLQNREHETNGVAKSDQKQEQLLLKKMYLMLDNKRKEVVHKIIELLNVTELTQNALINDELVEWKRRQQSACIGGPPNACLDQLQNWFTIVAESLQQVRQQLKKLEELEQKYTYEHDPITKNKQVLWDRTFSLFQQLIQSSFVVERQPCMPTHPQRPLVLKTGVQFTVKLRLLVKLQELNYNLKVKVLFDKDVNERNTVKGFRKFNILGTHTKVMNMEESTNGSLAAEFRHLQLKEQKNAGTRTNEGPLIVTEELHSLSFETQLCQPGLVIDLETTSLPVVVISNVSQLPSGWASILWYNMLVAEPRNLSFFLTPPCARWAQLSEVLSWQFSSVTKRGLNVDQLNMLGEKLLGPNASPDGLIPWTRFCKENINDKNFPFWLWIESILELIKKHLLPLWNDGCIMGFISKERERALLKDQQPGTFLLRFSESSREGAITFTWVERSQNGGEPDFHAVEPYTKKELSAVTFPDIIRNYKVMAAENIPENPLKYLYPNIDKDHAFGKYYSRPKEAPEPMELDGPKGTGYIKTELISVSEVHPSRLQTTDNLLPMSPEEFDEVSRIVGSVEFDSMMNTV
Briefly: Inhibition of IFN-gamma-induced Stat1 phosphorylation at Tyr701 in human MDA-MB-468 cells treated 1.5 hrs before IFN-gamma challenge measured after 30 mins by Western blotting. It is filed as cell-based. Summed up:
(§3)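 MDA-MB-468 cells exposed to rising prodrug concentrations for 1.5 h, then interferon γ 25 ng/mL for 30 min; Western blot for pTyr701 and total Stat1.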

The target of experiment [10] is T2, Signal transducer and activator of transcription 1-alpha/beta (Homo sapiens). Kind of experiment: Inhibition of IFN-gamma-induced Stat1 phosphorylation at Tyr701 in human MDA-MB-468 cells at 5 uM treated 1.5 hrs before IFN-gamma challenge measured after 30 mins by Western blotting. Format: cell-based. The essentials:
as §3

The next experiment deals with MDA-MB-468. Briefly: Selectivity ratio of inhibition of IFNgamma-induced Stat1 phosphorylation at Tyr701 to inhibition of EGF-induced SH2 domain of Stat3 phosphorylation at Tyr705 in human MDA-MB-468 cells. Format: cell-based.
For experiment [11], the target named is MAP kinase p38 (Homo sapiens) (UniProt O15264+Q15759+Q16539+P53778). Kind of experiment: Inhibition of p38 MAPK phosphorylation in human HCC-827 cells at 5 uM after up to 24 hrs by Western blotting. Format: cell-based.
The target of experiment [12] is T1, Signal transducer and activator of transcription 3. Kind of experiment: Inhibition of SH2 domain of Stat3 phosphorylation at Tyr705 in human HCC-827 cells at 5 uM after 10 mins by Western blotting. Format: cell-based. The essentials: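 HCC-827 NSCLC cells treated with 5 μM prodrug and sampled over a time course from 10 min to 24 h; pStat3 by Western blot.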

A short description of experiment [13]: Cytotoxicity against human HCC827 cells after 72 hrs by SRB assay. Format: functional, cell-based. Conditions: HCC827, 72 h. Summed up:
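Cancer cell lines (MCF-7, SKOV3-ip, HCC-827) dosed daily with prodrug for three days; viability by SRB assay.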

Experiment [14] is described as follows: Cytotoxicity against human H1299 cells assessed as cell growth inhibition at 5 to 10 uM after 72 hrs by MTT assay. It is filed as functional, NCI-H1299. Summed up: (§4)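 Cell lines with constitutive Stat3 phosphorylation (melanoma, NSCLC) exposed to prodrug at 5–10 μM. Percent growth inhibition recorded.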
A short description of experiment [15]: Cytotoxicity against human NCI-H1819 cells assessed as cell growth inhibition at 5 to 10 uM after 72 hrs by MTT assay. Format: functional. The essentials: as §4
The target of experiment [16] is Focal adhesion kinase 1 (Homo sapiens) (UniProt Q05397). Kind of experiment: Inhibition of constitutive FAK phosphorylation at Tyr861 in human MDA-MB-468 cells at 5 uM measured after 2 hrs by Western blotting.
Focal adhesion kinase 1 (Homo sapiens), sequence (Q05397 2-1052 limits assumed): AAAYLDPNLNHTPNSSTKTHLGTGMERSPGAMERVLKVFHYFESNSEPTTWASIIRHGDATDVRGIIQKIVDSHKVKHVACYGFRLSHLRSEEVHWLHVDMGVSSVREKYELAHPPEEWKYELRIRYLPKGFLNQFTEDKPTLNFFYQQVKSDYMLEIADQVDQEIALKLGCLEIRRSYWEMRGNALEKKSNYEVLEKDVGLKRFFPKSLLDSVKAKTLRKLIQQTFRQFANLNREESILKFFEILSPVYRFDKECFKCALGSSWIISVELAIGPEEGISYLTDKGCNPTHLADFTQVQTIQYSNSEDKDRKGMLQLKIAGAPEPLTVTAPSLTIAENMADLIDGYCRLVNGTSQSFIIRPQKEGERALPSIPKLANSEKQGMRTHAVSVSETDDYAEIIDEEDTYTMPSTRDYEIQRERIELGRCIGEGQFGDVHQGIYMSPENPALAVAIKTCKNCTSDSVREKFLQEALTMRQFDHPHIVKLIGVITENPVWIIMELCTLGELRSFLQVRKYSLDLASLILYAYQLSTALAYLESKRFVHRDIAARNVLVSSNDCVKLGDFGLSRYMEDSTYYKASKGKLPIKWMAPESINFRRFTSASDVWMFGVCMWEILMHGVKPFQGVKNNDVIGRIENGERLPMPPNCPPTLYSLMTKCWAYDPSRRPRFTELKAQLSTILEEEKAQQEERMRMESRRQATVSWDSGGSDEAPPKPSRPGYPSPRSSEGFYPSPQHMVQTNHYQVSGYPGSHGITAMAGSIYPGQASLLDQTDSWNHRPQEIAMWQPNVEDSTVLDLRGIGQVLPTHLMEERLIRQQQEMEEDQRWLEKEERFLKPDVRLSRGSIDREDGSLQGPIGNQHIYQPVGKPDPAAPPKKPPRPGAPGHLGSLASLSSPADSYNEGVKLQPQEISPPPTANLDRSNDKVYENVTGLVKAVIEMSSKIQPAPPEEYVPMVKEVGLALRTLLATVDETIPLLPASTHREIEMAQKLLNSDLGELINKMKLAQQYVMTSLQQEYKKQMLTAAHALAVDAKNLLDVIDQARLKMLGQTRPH

T1 sequence (P40763 whole entry, the tested form may be a part): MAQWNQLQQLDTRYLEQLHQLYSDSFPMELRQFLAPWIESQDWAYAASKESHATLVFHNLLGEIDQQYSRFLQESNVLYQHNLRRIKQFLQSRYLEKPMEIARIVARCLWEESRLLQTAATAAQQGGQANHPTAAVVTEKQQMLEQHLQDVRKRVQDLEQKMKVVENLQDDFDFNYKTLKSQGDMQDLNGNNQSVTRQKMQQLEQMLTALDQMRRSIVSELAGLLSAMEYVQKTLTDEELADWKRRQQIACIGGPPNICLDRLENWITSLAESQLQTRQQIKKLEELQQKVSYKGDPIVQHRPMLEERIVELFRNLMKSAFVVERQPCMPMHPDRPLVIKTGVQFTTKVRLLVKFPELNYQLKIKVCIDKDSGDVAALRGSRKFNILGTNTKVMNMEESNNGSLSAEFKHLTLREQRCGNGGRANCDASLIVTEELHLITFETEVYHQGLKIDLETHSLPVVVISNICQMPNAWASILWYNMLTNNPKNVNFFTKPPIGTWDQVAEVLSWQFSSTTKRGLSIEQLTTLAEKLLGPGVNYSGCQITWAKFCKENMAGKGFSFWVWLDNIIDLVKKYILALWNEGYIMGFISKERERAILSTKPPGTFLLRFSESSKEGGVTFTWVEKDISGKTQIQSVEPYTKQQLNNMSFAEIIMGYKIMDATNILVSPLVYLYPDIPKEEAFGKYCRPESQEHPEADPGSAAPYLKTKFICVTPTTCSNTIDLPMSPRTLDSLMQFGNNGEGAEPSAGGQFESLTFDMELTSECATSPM

Regarding `C/C(=C\C(=O)N[C@H]1CCc2cccc3c2N(C1=O)[C@H](C(=O)N[C@H](C)CCC(N)=O)C3)c1ccc(C(F)(F)P(=O)(OCOC(=O)C(C)(C)C)OCOC(=O)C(C)(C)C)cc1`, the inhibition result in [1], in [2], in experiment [3], in [4], in experiment [5] and in experiment [6] was “Active” each time. For the same compound, the inhibition entry in experiment [7], in experiment [8], in [10] and in experiment [12] was “Active” in each case. The inhibition entry in experiment [9] is “Dose-dependent effect”. Besides, the Ratio in the experiment with MDA-MB-468 was determined as 10. In addition, the inhibition entry in experiment [11] and in experiment [16] was “inactive” throughout. Moreover, the 50% inhibitory concentration (IC50) in experiment [13] is over 30 µM. Also, the “growth inhibition (GI)” value in [14] and in experiment [15] was under 20% throughout.

The record behind these values is ChEMBL document CHEMBL1773023, “Potent and selective phosphopeptide mimetic prodrugs targeted to the Src homology 2 (SH2) domain of signal transducer and activator of transcription 3” (J Med Chem, 2011).
